Legend:
[1] = biological target: T1, Mas-related G-protein coupled receptor member X1 (Homo sapiens, UniProt Q96LB2); test: Positive allosteric modulator activity at human MRGPRX1 expressed in HEK293 cells assessed as maximal efficacy at 5 uM in presence of BAM8-22 by Fluo4-dye based FLIPR assay relative to control; type: cell-based
[2] = Plasma protein binding in human assessed as unbound fraction; type: ADME, cell-free; settings: read-out: PPB
Outline: (§1)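 Equilibrium dialysis in human and mouse plasma; results expressed as […] fraction unbound.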

[3] = biological target: T1, Mas-related G-protein coupled receptor member X1; test: Positive allosteric modulator activity at human MRGPRX1 expressed in HEK293 cells in presence of BAM8-22 by Fluo4-dye based FLIPR assay; type: cell-based
Outline: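 HEK293 cells expressing MrgX1. Compounds tested in the presence of 10 nM BAM8-22. Emax normalized to control compound ML382; mean ± SEM of n = 2 experiments.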

[4] = Plasma protein binding in mouse assessed as unbound fraction; type: ADME, cell-free; settings: read-out: PPB; outline: as §1
[5] = Microsomal stability in human liver microsomes assessed as intrinsic clearance; type: ADME, Microsome; settings: read-out: CLH
Outline: (§2)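 Intrinsic clearance measured in human and mouse liver microsomes. Hepatic clearance predicted from it with the well-stirred organ CL model, binding terms excluded.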

[6] = Microsomal stability in mouse liver microsomes assessed as intrinsic clearance; type: ADME, Microsome; settings: read-out: CLH; outline: as §2
[7] = filed as positive allosteric modulator

T1 sequence (Q96LB2 whole entry): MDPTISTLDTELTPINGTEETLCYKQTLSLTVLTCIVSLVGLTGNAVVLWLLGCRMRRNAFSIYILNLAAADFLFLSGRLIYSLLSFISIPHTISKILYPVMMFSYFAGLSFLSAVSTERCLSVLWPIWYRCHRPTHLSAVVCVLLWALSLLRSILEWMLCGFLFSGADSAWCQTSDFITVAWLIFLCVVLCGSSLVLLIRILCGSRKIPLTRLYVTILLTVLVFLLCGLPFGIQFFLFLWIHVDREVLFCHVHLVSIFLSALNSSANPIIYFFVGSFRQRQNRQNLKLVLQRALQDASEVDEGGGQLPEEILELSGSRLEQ

SMILES | Emax [1] [%] | Emax [1, 7] [%] | EC50 [3] [nM] | also measured
CCOc1ccccc1Nc1nn(S(=O)(=O)C2CC2)c2ccccc12 | -5.7 | – | – | –
COCCOc1ccccc1NC(=O)c1ccccc1NS(=O)(=O)C1CC1 | 20.7 | – | – | –
CCOc1ccccc1NC(=O)c1ccc(C)cc1NS(=O)(=O)C1CC1 | 3.2 | – | – | –
CCOc1ccccc1NC(=O)c1ccccc1NS(=O)(=O)C1CC1 | – | 100 | 124 | fraction unbound [2]: 0.004; fraction unbound [4]: 0.017; CLint scaled [5]: 61.9 mL/min/kg; CLint scaled [6]: 1060 mL/min/kg
CC1(C)Oc2cccc(NC(=O)c3ccccc3NS(=O)(=O)C3CC3)c2O1 | -25.6 | – | – | –
O=C(Nc1cccc2c1OC(F)(F)O2)c1ccccc1NS(=O)(=O)C1CC1 | 14.6 | – | – | –
CCS(=O)(=O)Nc1ccccc1C(=O)Nc1ccc(F)cc1OCC(F)(F)F | – | 91.4 | 1400 | fraction unbound [2]: 0.005; fraction unbound [4]: 0.021; CLint scaled [5]: 80 mL/min/kg; CLint scaled [6]: 1210 mL/min/kg
O=C(Nc1cccc2c1OCCO2)c1ccccc1NS(=O)(=O)C1CC1 | 37.9 | – | 9010 | –
O=C(Nc1ccccc1OCC(F)(F)F)c1cc(F)ccc1NS(=O)(=O)C1CC1 | – | 59.8 | – | –
CCS(=O)(=O)Nc1ccc(F)cc1C(=O)Nc1ccccc1OCC(F)(F)F | – | 100 | 435 | –
O=C(Nc1ccccc1OCC(F)(F)F)c1ccc(F)cc1NS(=O)(=O)C1CC1 | 29.1 | – | – | –
CCOc1ccccc1CNC(=O)c1ccccc1NS(=O)(=O)C1CC1 | 12.7 | – | – | –
CCOC1CCCCC1NC(=O)c1ccccc1NS(=O)(=O)C1CC1 (stereo not drawn) | 24.2 | – | – | –
CCOc1ccccc1NC(=O)c1ncccc1NS(=O)(=O)C1CC1 | 0.1 | – | – | –
CCOc1ccc(F)cc1NC(=O)c1cc(Cl)ccc1NS(=O)(=O)C1CC1 | – | 104 | 55 | fraction unbound [2]: 0.001; fraction unbound [4]: 0.003; CLint scaled [5]: 138 mL/min/kg; CLint scaled [6]: > 2400 mL/min/kg
O=C(Nc1ccccc1OCC(F)(F)F)c1ccccc1NS(=O)(=O)C1CC1 | – | 95 | 502 | fraction unbound [2]: 0.004; fraction unbound [4]: 0.022; CLint scaled [5]: 40.2 mL/min/kg; CLint scaled [6]: 979 mL/min/kg
CCOc1ccccc1Nc1nn(S(=O)(=O)C2CC2)c2cccnc12 | 1.9 | – | – | –
CCOc1ccccc1NC(=O)c1ccncc1NS(=O)(=O)C1CC1 | 12.1 | – | – | –
COc1ccccc1N(C)C(=O)c1ccccc1NS(=O)(=O)C1CC1 | -11.9 | – | – | –
Cc1ccc(NS(=O)(=O)C2CC2)c(C(=O)Nc2ccccc2OCC(F)(F)F)c1 | – | 89.9 | 369 | –

SMILES | Emax [1] [%] | Emax [1, 7] [%] | EC50 [3] [nM] | also measured
CCOc1ccccc1NC(=O)c1ccc(F)cc1NS(=O)(=O)C1CC1 | – | 67.6 | 860 | –
CC(C)Oc1ccccc1NC(=O)c1ccccc1NS(=O)(=O)C1CC1 | – | 83.1 | 2830 | –
CCOc1ccccc1NC(=O)c1ccc(Cl)cc1NS(=O)(=O)C1CC1 | 36.1 | – | – | –
CCOc1ccccc1NC(=O)c1ccc2ccccc2c1NS(=O)(=O)C1CC1 | 8.9 | – | – | –
CCCOc1ccccc1NC(=O)c1ccccc1NS(=O)(=O)C1CC1 | – | 80.8 | 506 | fraction unbound [2]: < 0.003; fraction unbound [4]: 0.015; CLint scaled [5]: 116 mL/min/kg; CLint scaled [6]: 4890 mL/min/kg
O=C(Nc1ccc2c(c1)OCCO2)c1ccccc1NS(=O)(=O)C1CC1 | 2.1 | – | – | –
CCOc1ccccc1NC(=O)c1cc(Cl)ccc1NS(=O)(=O)CC | – | 89.2 | 407 | –
O=C(Nc1cccc2occc12)c1ccccc1NS(=O)(=O)C1CC1 | – | 53.4 | 14200 | –
Cc1cc2cccc(NC(=O)c3ccccc3NS(=O)(=O)C3CC3)c2o1 | – | 66.3 | 1040 | fraction unbound [2]: < 0.003; fraction unbound [4]: 0.026; CLint scaled [5]: 74.9 mL/min/kg; CLint scaled [6]: 1460 mL/min/kg
CCS(=O)(=O)Nc1ccc(C)cc1C(=O)Nc1ccccc1OCC(F)(F)F | – | 58.4 | – | –
CCOc1ccc(F)cc1NC(=O)c1cc(Cl)ccc1NS(=O)(=O)CC | – | 118 | 206 | –
CCOc1ccc(NC(=O)c2ccccc2NS(=O)(=O)C2CC2)c(OCC)c1 | – | 73.2 | 1090 | –
CCOc1ccccc1Nc1nn(S(=O)(=O)C2CC2)c2ncccc12 | -11.7 | – | – | –
O=C(Nc1ccccc1OC1CCCC1)c1ccccc1NS(=O)(=O)C1CC1 | – | 80.1 | 3140 | –
O=C(Nc1cccc2c1OCCC2)c1ccccc1NS(=O)(=O)C1CC1 | 27 | – | – | –
O=C(Nc1cccc2c1OCO2)c1ccccc1NS(=O)(=O)C1CC1 | 7.4 | – | – | –
O=C(c1ccccc1NS(=O)(=O)C1CC1)N1CCCc2ccccc21 | 6.8 | – | – | –
CCOc1ccccc1NC(=O)c1cc(F)ccc1NS(=O)(=O)C1CC1 | – | 102 | 173 | fraction unbound [2]: 0.004; fraction unbound [4]: 0.041; CLint scaled [5]: 45.4 mL/min/kg; CLint scaled [6]: 383 mL/min/kg
CCOc1ccc(F)cc1NC(=O)c1cc(F)ccc1NS(=O)(=O)CC | – | 136 | 31 | fraction unbound [2]: 0.002; fraction unbound [4]: 0.001; CLint scaled [5]: 69.1 mL/min/kg; CLint scaled [6]: 1240 mL/min/kg
CCOc1ccccc1NC(=O)c1cc2ccccc2cc1NS(=O)(=O)C1CC1 | 29.7 | – | – | –

SMILES | Emax [1] [%] | Emax [1, 7] [%] | EC50 [3] [nM] | also measured
O=C(Nc1ccccc1OCC1CC1)c1ccccc1NS(=O)(=O)C1CC1 | – | 61.5 | 1360 | –
CCOc1ccccc1NC(=O)c1cc(C)ccc1NS(=O)(=O)C1CC1 | – | 104 | 103 | fraction unbound [2]: 0.003; fraction unbound [4]: 0.043; CLint scaled [5]: 75.1 mL/min/kg; CLint scaled [6]: 410 mL/min/kg
CCOc1ccccc1NC(=O)c1cc(F)ccc1NS(=O)(=O)CC | – | 107 | 98 | fraction unbound [2]: 0.002; fraction unbound [4]: 0.041; CLint scaled [5]: 36 mL/min/kg; CLint scaled [6]: 269 mL/min/kg
CCOc1ccccc1NC(=O)c1cccc(NS(=O)(=O)C2CC2)c1 | -44.4 | – | – | –
CCOc1ccccc1NC(=O)c1ccc(NS(=O)(=O)C2CC2)cc1 | – | 70.6 | – | –
O=C(c1ccccc1NS(=O)(=O)C1CC1)N1CCOc2ccccc21 | 2.7 | – | – | –
COc1ccc(NC(=O)c2ccccc2NS(=O)(=O)C2CC2)cc1 | -15.6 | – | – | –
CCOc1cc(F)ccc1NC(=O)c1ccccc1NS(=O)(=O)C1CC1 | -10.5 | – | – | –
CCOc1ccc(F)cc1NC(=O)c1cc(C)ccc1NS(=O)(=O)CC | – | 128 | 80 | fraction unbound [2]: 0.003; fraction unbound [4]: 0.014; CLint scaled [5]: 69.3 mL/min/kg; CLint scaled [6]: 1000 mL/min/kg
CCOc1ccccc1-c1nnc(-c2ccccc2NS(=O)(=O)C2CC2)[nH]1 | 7.5 | – | – | –
CCOc1ccccc1NC(=O)c1cc(Cl)ccc1NS(=O)(=O)C1CC1 | – | 110 | 54 | fraction unbound [2]: 0.001; fraction unbound [4]: 0.001; CLint scaled [5]: 130 mL/min/kg; CLint scaled [6]: 1470 mL/min/kg
O=C(Nc1ccccc1OCC(F)(F)F)c1cc(Cl)ccc1NS(=O)(=O)C1CC1 | – | 103 | 915 | –
CCS(=O)(=O)Nc1ccc(Cl)cc1C(=O)Nc1ccccc1OCC(F)(F)F | – | 89.5 | 366 | –
CCOc1cccnc1NC(=O)c1ccccc1NS(=O)(=O)C1CC1 | 1.6 | – | – | –
CCOc1ccccc1NC(=O)c1cc(C)ccc1NS(=O)(=O)CC | – | 108 | 217 | –
CCOc1ccccc1-c1nnc(-c2ccccc2NS(=O)(=O)C2CC2)o1 | 6.7 | – | – | –
CCOc1cccc2nc(-c3ccccc3NS(=O)(=O)C3CC3)[nH]c12 | 23.8 | – | – | –
CCOc1ccc(F)cc1NC(=O)c1ccccc1NS(=O)(=O)CC | – | 74 | 285 | –
